Source: PubChem (several laboratories)
MC4R antag cAMP – antagonists of human melanocortin 4 receptor (MC4R); MC4R-expressing cells, MTII-stimulated cAMP, LANCE TR-FRET; inhibition, % at 6.5 µM; 0.48% of 360,000 active;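 active = inhibition above its plate's cutoff, the mean of tested wells on that plate plus 3 SD, cut at about 29% in these data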
Target sequence (P32245 whole entry, looked up): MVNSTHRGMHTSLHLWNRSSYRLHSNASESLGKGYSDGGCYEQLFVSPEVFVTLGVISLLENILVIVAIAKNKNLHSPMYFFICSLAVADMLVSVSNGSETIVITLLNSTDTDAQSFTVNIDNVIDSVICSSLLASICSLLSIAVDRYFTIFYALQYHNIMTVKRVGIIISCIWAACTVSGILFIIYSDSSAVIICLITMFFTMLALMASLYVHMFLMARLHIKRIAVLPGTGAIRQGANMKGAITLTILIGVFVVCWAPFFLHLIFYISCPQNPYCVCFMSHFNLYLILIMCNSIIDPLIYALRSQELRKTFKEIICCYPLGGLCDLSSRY
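Assay system: U2OS cells stably expressing human melanocortin 4 receptor (MC4R) / Dosing: 6.5 µM / Timing: compound 30 min, challenge 1 h, detection 1 h / Measured by: Eu-cAMP/anti-cAMP TR-FRET, emission 671 nm / Replicates: singlicate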
MC4R ag barr – activates human MC4R beta-arrestin recruitment; activation, % at 8.9 µM; P32245; AID 540308; 0.98% of 360,000 active; U2OS MC4R beta-arrestin complementation, luminescence; percent of melanotan II response, DMSO zero;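 active = activation above a per-plate cutoff, the mean activation of sample wells on that plate plus 3 SD, cut at about 8% in these data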
SMARCA2 act – increases SMARCA2 function in MMTV reporter cells | MG213 cells, MMTV-luciferase reporter, dexamethasone, overnight | activation, % at 9.1 µM | 1% of 370,000 active | AID 652017; in the data active = activation above about 7.8%
CFTR F508del cor – correctors of CFTR F508del function in bronchial epithelial cells. AID 720511. CFBE cells, YFP halide quenching; stimulated with forskolin plus potentiator P3; % fluorescence drop versus neutral controls. 0.36% of 350,000 active. activity (quench increase), % at 7.58 µM;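 active = mean added fluorescence quench of at least 8% versus neutral control, with both replicates also reaching 8%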;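 also: cells transiently co-express mutant CFTR-F508del with the halide-sensitive YFP; corrector assay measuring rescue of mutant channel to the surface after 24 h compound exposure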
Numbers stand for hits. This is a sample that favours compounds with a hit; in the whole collection about 2.1% have one here.

What do the screens show for `CC(C)(C)C1CCc2onc(C(=O)Nc3ccc(F)cc3F)c2C1` (configuration not stated)?
MC4R antag cAMP: inactive; MC4R ag barr: 8.3; SMARCA2 act: inactive

How did COc1cc(OC)c2c(-c3cccc(-c4sccc4C(C)=O)c3)cc(=O)oc2c1 do in these assays?
MC4R antag cAMP: inactive; MC4R ag barr: inactive; SMARCA2 act: inactive; CFTR F508del cor: 9.7

How did Cc1ccc(C(O)(C(=O)NN(C(=O)c2ccccc2)c2ccccc2)c2ccc(C)cc2)cc1 do in these assays?
MC4R antag cAMP: inactive; MC4R ag barr: 8.3; SMARCA2 act: inactive

Results for Cc1ccc(Cc2c(-c3ccc(Cl)cc3)nc3cc(C)ccn23)cc1 ?
MC4R antag cAMP: inactive; MC4R ag barr: inactive; SMARCA2 act: 7.8; CFTR F508del cor: inactive

What do the screens show for `O=C(COc1ccccc1)N(Cc1ccccc1)c1nc(-c2ccccc2)cs1`?
MC4R antag cAMP: inactive; MC4R ag barr: 21; SMARCA2 act: inactive

What do the screens show for `CCCNC(=O)C[C@@H]1CC[C@H]2[C@H](COc3ccc(NC(=O)NC(C)C)cc3C(=O)N2C)O1`?
CFTR F508del cor: inactive

How did COc1ccccc1N1CCN(C(=O)c2cn(Cc3ccccc3)nc2-c2cccnc2)CC1 do in these assays?
MC4R antag cAMP: inactive; MC4R ag barr: inactive; SMARCA2 act: inactive; CFTR F508del cor: inactive

How did O=C(C[C@H]1CC[C@H](NS(=O)(=O)c2ccc(F)cc2)[C@H](CO)O1)NC1CCCCC1 do in these assays?
CFTR F508del cor: inactive

What do the screens show for `COc1cc(OC)c2c(-c3cccc(-c4ccc(NC(C)=O)cc4)c3)cc(=O)oc2c1`?
MC4R antag cAMP: inactive; MC4R ag barr: inactive; SMARCA2 act: inactive; CFTR F508del cor: inactive

Results for COC(=O)c1[nH]c2c(c1C)C(=O)CC(c1cccc(OC)c1)C2 (configuration not stated) ?
MC4R antag cAMP: inactive; MC4R ag barr: inactive; SMARCA2 act: inactive; CFTR F508del cor: 8.4

What do the screens show for `O=C(CCCN1C(=O)/C(=C\c2cccs2)SC1=S)Nc1ccccc1O`?
MC4R antag cAMP: inactive; MC4R ag barr: 8.9; SMARCA2 act: inactive; CFTR F508del cor: inactive

Results for O=C(c1ccc2c(c1)OCCO2)N1CCCCC1 ?
MC4R antag cAMP: inactive; MC4R ag barr: inactive; SMARCA2 act: inactive

What do the screens show for `CC(C)(C)n1ncc2c(=O)n(CC(=O)N3CCCC3)cnc21`?
MC4R antag cAMP: inactive; MC4R ag barr: inactive; SMARCA2 act: inactive; CFTR F508del cor: inactive

Results for Cc1ccc(NC(=O)COc2ccc(Br)cc2CO)cc1S(=O)(=O)N1CCOCC1 ?
MC4R antag cAMP: inactive; MC4R ag barr: inactive; SMARCA2 act: inactive; CFTR F508del cor: 8.6

How did O=C(N/N=C/c1cccs1)C1COc2ccccc2O1 (configuration not stated) do in these assays?
MC4R antag cAMP: inactive; MC4R ag barr: inactive; SMARCA2 act: inactive

How did O=C(N/N=C/c1ccccc1OC(F)F)c1cc(-c2ccncc2)nc2ccccc12 do in these assays?
MC4R antag cAMP: inactive; MC4R ag barr: inactive; SMARCA2 act: inactive; CFTR F508del cor: 9.5

What do the screens show for `O=C(CSc1nc(-c2ccccc2)nc2ccccc12)Nc1nccs1`?
MC4R antag cAMP: inactive; MC4R ag barr: inactive; SMARCA2 act: inactive

How did CCOC(=O)Cc1ccc(NC(=O)c2cccc([N+](=O)[O-])c2)cc1 do in these assays?
MC4R antag cAMP: inactive; MC4R ag barr: inactive; SMARCA2 act: inactive; CFTR F508del cor: inactive

Results for COc1cc(OC)c2c(-c3cccc(-c4ccc(OC)c(OC)c4)c3)cc(=O)oc2c1 ?
MC4R antag cAMP: inactive; MC4R ag barr: inactive; SMARCA2 act: inactive; CFTR F508del cor: 9.2

Results for Cc1cc(C)n(CC(O)Cn2c3ccc(Cl)cc3c3cc(Cl)ccc32)c(=O)n1 (configuration not stated) ?
MC4R antag cAMP: inactive; MC4R ag barr: inactive; SMARCA2 act: inactive

How did O=C(O)c1ccc(N/N=C/C=C/c2ccc([N+](=O)[O-])o2)cc1 do in these assays?
MC4R antag cAMP: inactive; MC4R ag barr: inactive; SMARCA2 act: inactive; CFTR F508del cor: inactive

What do the screens show for `COc1cccc(/C=C/C(=O)OCC(=O)c2ccc3c(c2)NC(=O)CO3)c1`?
MC4R antag cAMP: inactive; MC4R ag barr: 8.5; SMARCA2 act: inactive; CFTR F508del cor: inactive

Results for Cc1ccc(-c2ccc3c(c2)O[C@@H](CN(C)Cc2ccncc2)[C@@H](C)CN([C@@H](C)CO)S3(=O)=O)cc1 ?
CFTR F508del cor: inactive

What do the screens show for `COC(=O)C1=C(C)N(Cc2ccccc2)C(=NCc2cccc(Cl)c2)N[C@H]1c1cccc(F)c1`?
MC4R antag cAMP: inactive; MC4R ag barr: 13

How did Cc1cc(NC(=O)c2ccc(Br)c([N+](=O)[O-])c2)no1 do in these assays?
MC4R antag cAMP: inactive; MC4R ag barr: 9.3; SMARCA2 act: inactive; CFTR F508del cor: inactive
